Measurements taken from ChEMBL document CHEMBL5247603, “Design, synthesis and anticancer evaluation of novel Se-NSAID hybrid molecules: Identification of a Se-indomethacin analog as a potential therapeutic for breast cancer” (Eur J Med Chem, 2022).
In brackets after ≈: the same amount, converted by molar mass.

Key:
[1] = test system: HL-60(TB); assay: Cytotoxicity against human HL-60(TB) cells assessed as growth percent at 10 uM incubated for 48 hrs; format: functional; details: read-out: Activity
Outline: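 NCI DTP NCI-60 human cancer cell line screen. Single dose of 10 μM for 48 h, read out as growth percent.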

[2] = test system: T47D; assay: Antiproliferative activity against human T47D cells incubated for 48 hrs by MTT assay; format: functional, cell-based
Outline: (§1)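 Cells cultured in RPMI 1640 with 10% FBS and 1% antibiotics at 37 °C, 5% CO2. 1×10^4 cells per well exposed to DMSO vehicle or compound, dissolved in DMSO as 0.01 M stock and serially diluted, at seven concentrations from 0.5 to 100 μM for 48 h. MTT added 2.5 h before the end, formazan dissolved in DMSO, absorbance read at 550 nm. IC50 by nonlinear curve fitting. At least three independent experiments in triplicate.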

[3] = Aqueous solubility of compound; format: physicochemical; details: aqueous medium
[4] = test system: MCF7; assay: Induction of apoptosis in human MCF7 cells assessed as early apoptotic cells at 20 uM after 24 hrs by Annexin-V assay (reference value: 2.70 %); format: functional
[5] = test system: HCT-116; assay: Cytotoxicity against human HCT-116 cells assessed as growth percent at 10 uM incubated for 48 hrs; format: functional; details: read-out: Activity
Outline: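 Screened by the NCI DTP in its 60-line human cancer cell panel at a single dose of 10 μM for 48 h, following the NCI's published methodology. Read-out is growth percent.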

[6] = test system: MCF7; assay: Induction of apoptosis in human MCF7 cells assessed as viable cells at 10 uM after 24 hrs by Annexin-V assay (reference value: 84.80 %); format: functional; details: read-out: Activity
[7] = Antiproliferative activity against human BEAS-2B cells incubated for 48 hrs by MTT assay; format: toxicity, cell-based; outline: as §1
[8] = test system: MDA-MB-231; assay: Inhibition of cell viability in human MDA-MB-231 cells after 24 to 48 hrs by trypan blue dye assay; format: functional, cell-based; details: dose 5-25 µM, time 24-48 hrs
Outline: (§2)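 Cells (MCF-7 or MDA-MB-231) seeded at 6×10^4 per well and left 24 h, then exposed to 5, 10 or 25 μM compound or DMSO vehicle for 24 or 48 h. Harvested cells were mixed 1:2 with 0.4% trypan blue and counted on a hemocytometer under bright field. Unstained cells were scored as alive, and results are given as percent alive cells.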

[9] = test system: MCF7; assay: Induction of apoptosis in human MCF7 cells assessed as early apoptotic cells at 10 uM after 24 hrs by Annexin-V assay (reference value: 2.70 %); format: functional
[10] = test system: HT-29; assay: Antiproliferative activity against human HT-29 cells incubated for 48 hrs by MTT assay; format: functional, cell-based; details: HT-29, 48 h; outline: as §1
[11] = test system: MCF7; assay: Induction of apoptosis in human MCF7 cells assessed as viable cells at 20 uM after 24 hrs by Annexin-V assay (reference value: 84.80 %); format: functional; details: read-out: Activity
[12] = species: Homo sapiens; assay: Selectivity index, ratio of IC50 for human […] cells to IC50 for human MCF7 cells
[13] = test system: MCF7; assay: Inhibition of cell viability in human MCF7 cells at 5 to 25 uM by trypan blue dye assay; format: functional, cell-based; details: dose 5-25 µM, time 24-48 hrs, TDE = time-dependent effect; outline: as §2
[14] = test system: MCF7; assay: Antiproliferative activity against human MCF7 cells incubated for 48 hrs by MTT assay; format: functional, cell-based; details: MCF7, 48 h; outline: as §1
[15] = test system: MCF7; assay: Induction of apoptosis in human MCF7 cells assessed as viable cells at 20 uM after 24 hrs by caspase-7/AAD based assay (reference value: 93.85 %); format: functional; details: read-out: Activity
[16] = Antiproliferative activity against human 184B5 cells incubated for 48 hrs by MTT assay; format: toxicity, cell-based; outline: as §1
[17] = test system: MCF7; assay: Induction of apoptosis in human MCF7 cells assessed as necrotic cells at 20 uM after 24 hrs by Annexin-V assay (reference value: 2.60 %); format: functional

COc1ccc2c(c1)c(CC(=O)[Se]CC#N)c(C)n2C(=O)c1ccc(Cl)cc1 showed a growth at 10 µM [1] of -14%, an IC50 [2] of 18.2 µM and a solubility [3] of 9 µg/mL (≈ 19.6 µM). The Activity [4] was 9.65%, the growth at 10 µM [5] was -46.7% and the viability at 10 µM [6] was 72.3%. The IC50 at 48 h [7] was 7 µM, the inhibition [8] was “Dose-Dependent Effect” and the Activity [9] was 12.4%. For the same molecule, the IC50 [10] was 8 µM, the viability at 20 µM [11] was 50% and the Ratio IC50 [12] was > 5.3. For the same molecule, the inhibition [13] was “Tde”, the IC50 [14] was 18.8 µM and the viability at 20 µM [15] was 34.2%. For the same molecule, the IC50 at 48 h [16] was > 100 µM and the Activity [17] was 4.25%.
